Each structure is given as a SMILES string. In brackets after ≈: the same amount, converted by molar mass. Activity calls are given as the source filed them. The calls are words filed in the database; no cut-off is given here.

The term IC50 denotes the concentration that gives 50% inhibition. Low values mean greater potency, high ones weaker potency.

The test system of one experiment is A549. The experiment can be described thus: Cytotoxicity against human A549 cells by SRB assay. It is filed as functional. The conditions noted are these: for EC50: Homo sapiens, A549, read-out: ED50 (the source's name). An outline of the steps:
(§1)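 Sulforhodamine B assay on human lung (A549) and breast (MCF-7) cancer cell lines; ED50 taken as the compound concentration giving 50% reduction in absorbance at 562 nm relative to untreated cells.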
On the technique in general: In SRB staining, fixed cells bind dye roughly in proportion to their protein.

A further experiment concerns MCF7. In words: Cytotoxicity against human MCF7 cells by SRB assay. Particulars: for EC50: Homo sapiens, MCF7, read-out: ED50 (the source's name). The format is functional. An outline of the steps: as §1
The test system of experiment [1] is Plasmodium falciparum. In words: Antimalarial activity against Plasmodium falciparum W2. The format is functional, organism-based. An outline of the steps:
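In vitro drug susceptibility measured by parasite incorporation of radiolabeled hypoxanthine (modified Desjardins method); mefloquine and chloroquine run in parallel as positive controls.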

Experiment [2] concerns Plasmodium falciparum. In words: Antimalarial activity against Plasmodium falciparum D6. It is filed as functional, organism-based. An outline of the steps:
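Drug susceptibility in vitro by modified Desjardins method with Milhous modifications. Read-out is parasite incorporation of radiolabelled hypoxanthine. Mefloquine and chloroquine were run in parallel as positive controls.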

As to `COc1c(O)c2nccc3c4ccccc4n(c1=O)c23` [PICRASIDINE Q], the EC50 is 16.2 mg/L (≈ 60.8 µM) in the experiment with A549 and 18.1 mg/L (≈ 68 µM) in the experiment with MCF7. The figures for the IC50 with Plasmodium falciparum [1] and in the experiment with Plasmodium falciparum [2] were 3.52 mg/L (≈ 13.2 µM) and 2.96 mg/L (≈ 11.1 µM), respectively.

Take `O=c1ccc2nccc3c4ccc(O)cc4n1c23`: the EC50 is 10 mg/L (≈ 42.3 µM) in the experiment with A549 and 19.6 mg/L (≈ 83 µM) with MCF7. This compound gave an IC50 in the experiment with Plasmodium falciparum [1] of 2.34 mg/L (≈ 9.89 µM).

As to `COc1ccc2c3ccnc4ccc(=O)n(c2c1)c43`, in the experiment with A549, the “inhibition (INH)” value is given as 55% and the EC50 is below 2.5 mg/L. Also, the EC50 in the experiment with MCF7 worked out at 4.5 mg/L (≈ 18 µM).

Regarding `O=c1ccc2nccc3c4ccccc4n1c23` [CANTHIN-6-ONE], the EC50 is 3.6 mg/L (≈ 16.3 µM) with A549 and 7.3 mg/L (≈ 33.1 µM) in the experiment on MCF7. Moreover, half-maximal inhibition in the experiment on Plasmodium falciparum [1] (IC50) was put at 2.24 mg/L (≈ 10.2 µM).

For the compound `O=C(O)CCc1nccc2c1[nH]c1ccccc12`, the result in the experiment on A549 was inactive. In the experiment with MCF7, the “inhibition (INH)” value was 8% and the EC50 is above 20 mg/L.

For `COc1ccc2c3cc[n+]([O-])c4ccc(=O)n(c2c1)c34`, the EC50 in the experiment with A549 amounted to 18.5 mg/L (≈ 69.5 µM); in the experiment with MCF7, 18.9 mg/L (≈ 71 µM).

In the case of `COc1ccc2c(c1)[nH]c1c(CCC(=O)O)nccc12`, in the experiment with A549, the “inhibition (INH)” value was 7% and the EC50 was above 20 mg/L. In the experiment with MCF7, the “inhibition (INH)” value worked out at 15% and the EC50 is above 20 mg/L.

The values above are taken from ChEMBL document CHEMBL1147231, “Cytotoxic and antimalarial beta-carboline alkaloids from the roots of Eurycoma longifolia” (J Nat Prod, 2003).
